# According to PubChem BioAssay:
# The source made the active and inactive calls.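 Rule for the calls, unless noted: active = viability loss from added drug above about 55%, and viability with drug at most 40%, in both replicates (limit read from the data, passing the limit was not always enough); inconclusive = both conditions met in only one replicate; inactive = neither replicate meets both conditions.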
# Columns and labels:
# [1] = reducers of endogenous Her2 protein level, primary screen, SKBR3 breast tumor cells, AlphaScreen, ATP viability (AID 461;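 active = Her2 level under about 52% in both replicate screens, with viability over 70% of control, limit read from the data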;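 for Her2 level: lower value means less Her2 protein in the cells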;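 for viability: percent of carrier control wells set as 100% viability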); conditions: 18-24 h, measured here: SKBR3 viability, ATP luminescence, at 10 µM
# [2] = target: Receptor tyrosine-protein kinase erbB-2 (Homo sapiens) (UniProt P04626); test: as above; conditions: 18-24 h, at 10 µM, stronger effect = lower value
# Chain of Receptor tyrosine-protein kinase erbB-2 (Homo sapiens) (P04626 whole entry, looked up): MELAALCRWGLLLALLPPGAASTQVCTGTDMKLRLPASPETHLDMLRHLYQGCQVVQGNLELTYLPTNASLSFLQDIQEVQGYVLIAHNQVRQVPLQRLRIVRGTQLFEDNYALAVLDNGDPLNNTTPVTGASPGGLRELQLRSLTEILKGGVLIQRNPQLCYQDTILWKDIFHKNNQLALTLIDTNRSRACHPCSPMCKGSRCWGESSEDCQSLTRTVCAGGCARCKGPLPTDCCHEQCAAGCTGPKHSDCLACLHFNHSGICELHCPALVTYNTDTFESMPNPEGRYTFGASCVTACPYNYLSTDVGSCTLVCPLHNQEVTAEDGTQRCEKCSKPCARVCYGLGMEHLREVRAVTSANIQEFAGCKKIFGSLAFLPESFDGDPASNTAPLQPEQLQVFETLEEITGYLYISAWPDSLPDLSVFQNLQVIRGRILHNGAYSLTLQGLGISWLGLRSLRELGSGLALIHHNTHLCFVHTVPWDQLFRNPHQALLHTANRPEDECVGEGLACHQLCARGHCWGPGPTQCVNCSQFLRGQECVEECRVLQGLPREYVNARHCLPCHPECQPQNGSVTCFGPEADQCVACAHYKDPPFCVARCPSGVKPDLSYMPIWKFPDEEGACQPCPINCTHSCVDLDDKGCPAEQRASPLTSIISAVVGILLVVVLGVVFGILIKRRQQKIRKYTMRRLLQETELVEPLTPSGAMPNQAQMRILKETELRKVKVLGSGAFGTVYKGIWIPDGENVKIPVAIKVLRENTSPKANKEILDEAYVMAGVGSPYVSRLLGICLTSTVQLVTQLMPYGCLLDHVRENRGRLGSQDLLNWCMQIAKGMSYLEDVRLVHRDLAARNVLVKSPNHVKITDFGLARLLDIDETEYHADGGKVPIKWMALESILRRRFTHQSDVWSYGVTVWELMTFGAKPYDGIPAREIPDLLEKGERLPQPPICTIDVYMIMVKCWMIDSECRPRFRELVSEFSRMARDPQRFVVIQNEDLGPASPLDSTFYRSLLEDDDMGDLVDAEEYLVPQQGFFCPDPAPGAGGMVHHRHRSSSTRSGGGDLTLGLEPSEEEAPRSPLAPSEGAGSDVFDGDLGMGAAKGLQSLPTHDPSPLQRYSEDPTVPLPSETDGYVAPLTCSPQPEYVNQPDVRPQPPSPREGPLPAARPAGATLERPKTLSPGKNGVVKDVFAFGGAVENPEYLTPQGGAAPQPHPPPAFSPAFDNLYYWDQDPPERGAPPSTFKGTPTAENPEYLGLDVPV
# [3] = SK-BR-3 cell growth inhibitors, pilot screen, 24 h, human (AID 572;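 active = viability at or below 10% of carrier control in both of two separate runs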;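 note: compound exposure lasted between 18 and 24 h rather than exactly 24 h; 100% = carrier-treated control wells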); conditions: SK-BR-3 viability, CellTiter-Glo luminescence, at 10 µM, stronger effect = lower value
# [4] = HUVEC growth inhibition – cell-based, human, primary screen (AID 575;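 active = viability at or below 30% in both replicate assays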;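 note: 100% = median of untreated cell wells with 0.1% DMSO on each plate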); conditions: HUVEC proliferation, CellTiter-Glo luminescence, 72 h; at 10 µM; stronger effect = lower value
# Outline: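 Timing: 72 h treatment at 37 °C; material: HUVEC primary cells; technique: CellTiter-Glo luminescence measuring cellular ATP; controls: vehicle and MePR control wells; measure: percent of median DMSO-control luminescence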
# [5] = growth inhibitors of H69AR lung tumor, primary screen, human, duplicate replicates (AID 580;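 active = viability at or under a set limit in both replicates, limit being median viability minus 3 SD, cut at about 48% in these data, passing the limit was not always enough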;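 note: 100% = mean luminescence of untreated wells and 0% = no signal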); conditions: H69AR lung tumor cells viability, ATP luminescence, 72 h; at 10 µM; stronger effect = lower value
# [6] = reversal of MRP1-mediated doxorubicin resistance, pilot screen, H69AR cells, doxorubicin co-treatment (AID 601); conditions: CellTiter-Glo, 72 h, at 10 µM; for differential viability (reversal): stronger effect = higher value
# [7] = 384-well plate pilot, post-Golgi transport modulator project, inhibition of yeast transport mutant growth (AID 636; in the data active = inhibition above about 31%); conditions: absorbance 615 nm, about 18 h, stronger effect = higher value
# [8] = growth suppression of yeast trafficking mutant, preliminary HTS, modulators of trafficking downstream of Golgi apparatus project, 1536-format plate, OD 615 nm (AID 637; in the data active = inhibition above about 30%); conditions: yeast transport mutant growth, absorbance 615 nm, 18 h; stronger effect = higher value
# [9] = H69AR cells + 2 uM doxorubicin, measured here: viability with 2 uM doxorubicin, stronger effect = lower value
# [10] = H69AR cells, compound alone cytotoxicity
SMILES,viability [1] [%],Her2 level [2],viability [3],viability [4],viability [5],differential viability (reversal) ([6]; H69AR cells + 2 uM doxorubicin),"viability [6, 9] [%]","viability [6, 10] [%]",inhibition [7],inhibition [8]
COC(=O)c1cc(S(=O)(=O)N2CCC(C)CC2)ccc1F,71,104% (inactive),71% (inactive),88.6% (inactive),88.2% (inactive),-1.02% (inactive),89.2,88.2,-3.51% (inactive),2.79% (inactive)
O=C1CCCC2=C1C(c1ccc(Br)cc1)c1c([nH]c(=S)[nH]c1=O)N2 (stereo not given),84,112% (inactive),84% (inactive),99.3% (inactive),91.7% (inactive),6.69% (inactive),85.1,91.7,-4.47% (inactive),8.67% (inactive)
CC(=O)N1CCc2cc(S(=O)(=O)CCC(=O)N3CCN(c4ccccn4)CC3)ccc21,91.5,98% (inactive),91.5% (inactive),105% (inactive),98% (inactive),6.38% (inactive),91.6,98,4.67% (inactive),12% (inactive)
Nc1cc(-c2ccc(Br)cc2)nn1S(=O)(=O)c1ccccc1,90,108% (inactive),90% (inactive),74.2% (inactive),88% (inactive),0.535% (inactive),87.5,88,0.26% (inactive),3.67% (inactive)
O=C(CCN1C(=O)COc2ccccc21)N1CCN(c2ccccn2)CC1,130,96.5% (inactive),130% (inactive),114% (inactive),106% (inactive),27.7% (inactive),78.6,106,-2.08% (inactive),3.33% (inactive)
CCOc1cccc(C(=O)N(Cc2ccc(F)cc2)C2CCS(=O)(=O)C2)c1 (stereo not given),97,98% (inactive),97% (inactive),100% (inactive),86.3% (inactive),-3.54% (inactive),89.9,86.3,-1.82% (inactive),-2.33% (inactive)
Cc1ccc(-c2noc(CCC(=O)NC3CCCc4ccccc43)n2)cc1 (stereo not given),75,85.5% (inactive),75% (inactive),83.6% (inactive),92.5% (inactive),6.05% (inactive),86.4,92.5,-4.87% (inactive),-4.67% (inactive)
CCCCN(CCCC)C(=O)CN(C)S(=O)(=O)c1ccc2c(c1)n(C)c(=O)c(=O)n2C,99.5,86% (inactive),99.5% (inactive),113% (inactive),96.1% (inactive),3.39% (inactive),92.7,96.1,-2.24% (inactive),2.38% (inactive)
CCOC(=O)c1c(NCc2ccc3c(c2)OCO3)c2ccccc2[nH]c1=O,100,69.5% (inactive),100% (inactive),100% (inactive),87.3% (inactive),-5.86% (inactive),93.1,87.3,-8.78% (inactive),1.33% (inactive)
CC(=O)c1cc(C#N)c(SCC(=O)OC(C)C)nc1C,102,80.5% (inactive),102% (inactive),88% (inactive),61.2% (inactive),23.3% (inactive),37.9,61.2,-7.03% (inactive),5.67% (inactive)
CCOC(=O)c1[nH]c2ccccc2c1NC(=O)CCN1CCN(C(=O)OCC)CC1,110,89.5% (inactive),110% (inactive),81.4% (inactive),96.8% (inactive),19.1% (inactive),77.7,96.8,1.84% (inactive),-1.94% (inactive)
CCOC(=O)c1cc(C)sc1N1C(=O)C2C3C=CC(C3)C2C1=O (stereo not given),132,94.5% (inactive),132% (inactive),109% (inactive),98.7% (inactive),5.84% (inactive),92.8,98.7,-7.67% (inactive),-0.95% (inactive)
COCCNC(=O)c1cc2c(-c3ccccc3F)nn(C)c2s1,109,74% (inactive),109% (inactive),60.9% (inactive),93.9% (inactive),24.6% (inactive),69.3,93.9,-6.53% (inactive),-2.42% (inactive)
Cc1ncc(CO)c2c1OC(C)(C)OC2,95.5,104% (inactive),95.5% (inactive),92.8% (inactive),93.5% (inactive),4.48% (inactive),89,93.5,-5.79% (inactive),-0.91% (inactive)
Cc1oc(-c2ccccc2F)nc1CS(=O)(=O)CC(=O)NCCCN1CCc2ccccc2C1,81.5,81.5% (inactive),81.5% (inactive),56.5% (inactive),79.9% (inactive),-9.14% (inactive),89.1,79.9,-1.6% (inactive),-1.97% (inactive)
CCOC(=O)c1sc(NC(=O)C2CC=CCC2C(=O)O)nc1C (stereo not given),105,92.5% (inactive),105% (inactive),100% (inactive),98.1% (inactive),1.07% (inactive),97.1,98.1,-1.04% (inactive),-1.64% (inactive)
CCOC(=O)C(NC(C)=O)(NS(=O)(=O)c1ccccc1)C(F)(F)F (stereo not given),122,101% (inactive),122% (inactive),101% (inactive),100% (inactive),5.89% (inactive),94.2,100,-4.16% (inactive),1.59% (inactive)
COc1ccccc1N1CCN(c2nc3ccccc3nc2C(C#N)C(=O)OC(C)C)CC1 (stereo not given),77,112% (inactive),77% (inactive),71.6% (inactive),80.3% (inactive),3.12% (inactive),77.2,80.3,1.58% (inactive),-1.82% (inactive)
COc1ccc(N2CCN(Cc3nc4ccccc4c(=O)[nH]3)CC2)cc1,104,98% (inactive),104% (inactive),92.1% (inactive),94.3% (inactive),-2.54% (inactive),96.8,94.3,-3.33% (inactive),-5.57% (inactive)
Cc1cc(=O)oc2cc(OCC(=O)OCc3nnc(-c4ccccc4)o3)ccc12,106,92.5% (inactive),106% (inactive),84.1% (inactive),94.9% (inactive),3.04% (inactive),91.9,94.9,-6.18% (inactive),-0.16% (inactive)
CCOC(=O)c1ccc2[nH]c(C)c(CN3CCN(C)CC3)c(=O)c2c1,114,81% (inactive),114% (inactive),97.9% (inactive),91.4% (inactive),-0.335% (inactive),91.8,91.4,-7.03% (inactive),2.79% (inactive)
CC(C)(C)C(=O)Cn1c[n+](N)cn1,103,86% (inactive),103% (inactive),86.1% (inactive),96.9% (inactive),4.54% (inactive),92.4,96.9,-4.67% (inactive),0.49% (inactive)
CCCCOCP(=O)(CCCC)COCCCC,92.5,91.5% (inactive),92.5% (inactive),95.3% (inactive),94.1% (inactive),5.32% (inactive),88.8,94.1,-3.12% (inactive),-0.98% (inactive)
O=c1sc(Nc2ccccc2)nc2ccsc12,96.5,47% (active),96.5% (inactive),60.4% (inactive),75.9% (inactive),-2.11% (inactive),78,75.9,-8.16% (inactive),-3% (inactive)
CC(=O)Nc1ccc(OCC(O)CN2CCN(c3cccc(Cl)c3)CC2)cc1 (stereo not given),76.5,82% (inactive),76.5% (inactive),79.5% (inactive),88.4% (inactive),6.8% (inactive),81.5,88.4,-7.84% (inactive),5.74% (inactive)
CCOCCn1cnc2sc(C(=O)Nc3nc(C)c(C(=O)OCC)s3)c(C)c2c1=O,110,81% (inactive),110% (inactive),75.7% (inactive),78% (inactive),-14.5% (inactive),92.5,78,-1.18% (inactive),-2.42% (inactive)
O=C(O)C1CC(=O)N(Cc2ccccc2)C1 (stereo not given),109,96.5% (inactive),109% (inactive),91.2% (inactive),90.2% (inactive),0.445% (inactive),89.8,90.2,-5.39% (inactive),6.23% (inactive)
O=C(NCCc1c[nH]c2ccccc12)c1ccc(S(=O)(=O)NCc2ccco2)cc1,93.5,83.5% (inactive),93.5% (inactive),60.2% (inactive),65.6% (inactive),-11.9% (inactive),77.5,65.6,-1.82% (inactive),-5.4% (inactive)
Cc1cc(C)n(-c2nnc(C)n2/N=C/c2ccco2)n1,108,91% (inactive),108% (inactive),93.1% (inactive),96.1% (inactive),5.14% (inactive),91,96.1,-6.27% (inactive),-2.3% (inactive)
